Screens from PubChem.
The full list was thinned out, with hits kept by preference.
T cruzi inh – inhibitors of intracellular T. cruzi growth, primary screen, luminescence, NIH3T3 host cells. T. cruzi beta-gal in NIH3T3, 90 h. inhibition, % (no concentration beside the values). 300,000 compounds, 1.4% hits. AID 1885, 2009;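 active = mean inhibition across valid replicates above about 55%, limit read from the data; inconclusive = mean below that limit but half or more replicates reach it; inactive = mean below it, under half of replicates reach it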;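 also: signal also drops with host cell toxicity which is not excluded here; 0% = plate median of DMSO wells and 100% = zero luminescence signal; higher percent means less beta-gal luminescence so fewer parasites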
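System: mouse NIH/3T3 fibroblasts infected with β-gal-expressing T. cruzi Tulahuen C4 / Input: NIH/3T3 cells, 5,000 per well / Buffer or medium: Low-serum DMEM with 2% FBS / Probe or stimulus: 5000 reporter trypomastigotes per well / Schedule: ≥90 h infection period, 3 h prior cell attachment / Measured by: GalScreen luminescence, 60 min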
Dynein cargo inh – inhibitors of GR-EGFP nuclear translocation, primary screen, dynein cargo transport inhibitor project, imaging, high-content, 3617.4 mouse cells | test concentration mostly 20 µM; stimulated with dexamethasone, 1 µM; hits give low values | AID 1381, 2008 | 220,000 compounds, 0.47% hits | z-score, hits read low;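 active = plate z-score of nuclear minus cytoplasmic receptor signal below a set negative limit, without overly bright fluorescence or cell loss, cut at about -3.5 in these data, passing the limit was not always enough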;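 also: z-score of nuclear minus cytoplasmic ring GR-EGFP intensity difference per well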
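Medium: Induction medium lacking tetracycline, stripped serum | Probe or stimulus: 1.0 µM final dexamethasone stimulus | Schedule: 48 h induction, then 1 h compound, then 30 min agonist, 37 °C | Signal: Automated 10x imaging of fixed Hoechst-stained cells | Evaluation: Per-cell GR-EGFP intensity, nucleus versus surrounding cytoplasmic ring, well-averaged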
CHOP UPR activ – activators of apoptotic CHOP UPR arm, primary screen, cell-based, CHO-CHOP luciferase reporter, luminescence, uHTS; AID 449763, 2010; UPR activation; percent of tunicamycin response over DMSO baseline; 330,000 compounds, 0.34% hits; activation, % at 10 µM;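 active = at 10 µM dose, activation of 40% or more, normalized to positive control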;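 also: 100% = tunicamycin at 10 µg/mL and 0% = DMSO alone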
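Assay system: CHO-CHOP cells, stable luciferase reporter of PERK-eIF2a-CHOP signalling / Buffer or medium: F12 plus 10% serum / Compound dosing: one dose, 10 µM in 0.5% DMSO / Times: 6 h compound treatment, 37 °C / Technique: luciferase luminescence / Read-out: % reporter activation, DMSO baseline versus tunicamycin full activation / Benchmarks: tunicamycin and DMSO controls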
UPR XBP1 act – activators of adaptive XBP1 UPR arm, primary screen, cell-based, CHO-XBP1 luciferase reporter, luminescence, uHTS | IRE1-XBP1 UPR activation; percent of tunicamycin response, DMSO as zero | activation, % at 20 µM | 330,000 compounds, 0.33% hits | AID 463104, 2010;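 active = versus positive control, 20 µM dose yields 30% or more activation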;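 also: 100% = tunicamycin at 10 µg/mL and 0% = DMSO only wells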
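Test system: CHO-XBP1 luciferase reporter cells | Buffer or medium: Serum-containing F12 medium, 10% FBS | Schedule: 6 h compound exposure at 37 °C, 5% CO2 | Detection: Steady-Glo luciferase glow luminescence, 10 min after reagent addition | Read-out basis: Activation, % of tunicamycin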
Lmaj promast – Leishmania major promastigote growth inhibition, primary screen; Leishmania major promastigotes, resazurin fluorescence viability; inhibition, % at 10 µM; 200,000 compounds, 9% hits; in the data active = inhibition above about 50%;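 also: promastigotes grown with compound for 44 hours at 28 °C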
CHOP inhibitor – inhibitors of CHOP promoter induction, primary screen, cell-based, unfolded protein response, luciferase reporter | CHO-K1 CHOP-promoter luciferase, tunicamycin-induced, 15-18 h | inhibition, % at 10 µM | 220,000 compounds, 3.8% hits | AID 2732, 2010;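 active = compounds that reduced the stress-induced luciferase reporter signal by more than about 70% of percent inhibition, limit read from the data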;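 also: 0% = tunicamycin plus vehicle and 100% = wells without tunicamycin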
* hit, by the source's call.

For O=C(CNC(=O)c1ccccc1F)OCCOc1cccc(Cl)c1 the results were T cruzi inh -6, CHOP UPR activ 1 and UPR XBP1 act -1.
O=C(c1ccc(S(=O)(=O)N2CCCCCC2)cc1)N1CCC(CN2C(=O)c3cccc4cccc(c34)C2=O)CC1 was read as T cruzi inh 45, Dynein cargo inh 1.2, CHOP UPR activ 5, UPR XBP1 act 4, Lmaj promast 80* and CHOP inhibitor 50.
`CC(=O)N1N=C2/C(=C/c3ccccc3)CCCC2C1c1ccccc1` (stereo not drawn) gave T cruzi inh 9, Dynein cargo inh 2.5, CHOP UPR activ 2, UPR XBP1 act -4, Lmaj promast 97* and CHOP inhibitor 56.
For O=C(COC(=O)CSc1ccc(F)cc1)NC1CCCCCC1 the results were CHOP UPR activ 1 and UPR XBP1 act 0.
`COc1ccc(C2(O)CCN(CC(=O)Nc3nccs3)CC2)c(OC)c1` gave T cruzi inh 12, Dynein cargo inh 0.57, CHOP UPR activ 0, UPR XBP1 act -4, Lmaj promast 88* and CHOP inhibitor 14.
CCCOc1ccc(/C=c2\sc3nc(-c4ccco4)nn3c2=O)cc1OCC was read as Dynein cargo inh 0.96, CHOP UPR activ -1, UPR XBP1 act -3, Lmaj promast 9 and CHOP inhibitor 41.
Screening O=C(CN1C(=O)NC2(CCCCCC2)C1=O)NCCc1ccc(F)cc1 returned CHOP UPR activ -1 and UPR XBP1 act -3.
Cn1c(SCC(=O)Nc2ccc(F)cc2)nc2c([nH]c3ccccc32)c1=O was read as T cruzi inh -26, Dynein cargo inh 0.23, CHOP UPR activ 10, UPR XBP1 act 26, Lmaj promast -2 and CHOP inhibitor 85*.
O=[N+]([O-])C1C(c2ccccc2)=NOC1c1ccccc1O (stereo not drawn) was read as T cruzi inh -21, CHOP UPR activ 2 and UPR XBP1 act -1.
`CC1CCN(S(=O)(=O)c2ccc(NC(=O)CN3CCCC(C)C3)cc2)CC1` (stereo not drawn) gave T cruzi inh -5, Dynein cargo inh -0.36, CHOP UPR activ 0, UPR XBP1 act -3, Lmaj promast 89* and CHOP inhibitor 60.
`O=C(Nc1ccc(Br)cc1)c1ccc(N2C(=O)C3CC=C(Cl)CC3C2=O)cc1` (stereo not drawn) gave T cruzi inh -1, Dynein cargo inh 0.072, CHOP UPR activ -2, UPR XBP1 act -2, Lmaj promast -5 and CHOP inhibitor 77*.
`O=C(CCC(=O)N1CCSc2ccccc21)NC1CCCCC1` gave T cruzi inh -2, CHOP UPR activ 0 and UPR XBP1 act -2.
Cc1cc2ncc(-c3ncc(C(F)(F)F)cc3Cl)cn2n1 was read as T cruzi inh -8, Dynein cargo inh 0.46, CHOP UPR activ -4, UPR XBP1 act -4, Lmaj promast -7 and CHOP inhibitor 29.
`Cc1coc2c1C(=O)C(=O)c1c-2ccc2c1CCCC2(C)C` gave T cruzi inh -18, Dynein cargo inh -1.9, CHOP UPR activ 7, UPR XBP1 act 8, Lmaj promast 98* and CHOP inhibitor 16.
Screening O=Cc1ccc(OC(=O)c2cc(Cl)nc3ccccc23)cc1 returned T cruzi inh -6, Dynein cargo inh -1.5, CHOP UPR activ 1, UPR XBP1 act 3, Lmaj promast -8 and CHOP inhibitor 85*.
COc1cc(CC(=O)Nc2ccc3c(c2)CCC3)cc(OC)c1OC was read as T cruzi inh -22, Dynein cargo inh 0.69, CHOP UPR activ 0, UPR XBP1 act -4, Lmaj promast 89* and CHOP inhibitor 26.
Screening O=C1C(NS(=O)(=O)c2ccc(Br)cc2)=C(N2CCCCC2)C(=O)c2ccccc21 returned T cruzi inh 22, CHOP UPR activ 1 and UPR XBP1 act -2.
CCN(CC)c1nc(-c2ccccn2)nc(-c2ccccc2)c1C#N was read as T cruzi inh 58*, Dynein cargo inh -1.2, CHOP UPR activ 7, UPR XBP1 act 3, Lmaj promast 71* and CHOP inhibitor 58.
For O=C(CSc1ccc(Cl)cc1)N1CCN(c2c(Cl)cccc2[N+](=O)[O-])CC1 the results were T cruzi inh 47, Dynein cargo inh -0.75, CHOP UPR activ 4, UPR XBP1 act -3, Lmaj promast 65* and CHOP inhibitor -1.
`O=C(NC1CC2CCCC(C1)N2C(=O)Nc1ccccc1F)C1CC1` (stereo not drawn) gave T cruzi inh -9, CHOP UPR activ -1 and UPR XBP1 act -3.
For CC1CCN(S(=O)(=O)N2CCN(C(=O)c3ccc4c(c3)OCO4)CC2)CC1 the results were T cruzi inh 2, CHOP UPR activ 1 and UPR XBP1 act -8.
For N=C(N)Cc1ccccc1Sc1ccccc1 the results were T cruzi inh 4, Dynein cargo inh -0.67, CHOP UPR activ -2, UPR XBP1 act -4, Lmaj promast 98* and CHOP inhibitor -11.
CCn1nc(C)cc1C(=O)n1nc(C)c(Sc2ncccn2)c1C was read as Dynein cargo inh 0.14, CHOP UPR activ -2, UPR XBP1 act -2 and CHOP inhibitor 28.
CC(=O)Nc1ccc(OC(=O)C(CCS(C)(=O)=O)N2C(=O)c3ccccc3C2=O)cc1 (stereo not drawn) was read as T cruzi inh 2, Dynein cargo inh 0.72, CHOP UPR activ -1, UPR XBP1 act 0, Lmaj promast 91* and CHOP inhibitor 14.
Screening O=C(N/N=C/c1sc(N2CCOCC2)nc1-c1ccccc1)c1ccccc1O returned T cruzi inh 3, Dynein cargo inh -0.25, CHOP UPR activ 12, UPR XBP1 act 4, Lmaj promast 44 and CHOP inhibitor 0.
`O=C(Oc1cc2oc(=O)c3c(c2cc1Cl)CCCC3)c1ccco1` gave T cruzi inh 3, Dynein cargo inh -0.35, CHOP UPR activ 0, UPR XBP1 act 1, Lmaj promast -3 and CHOP inhibitor 57.
`c1ccc(CCCNCC2COc3ccccc3O2)cc1` (stereo not drawn) gave T cruzi inh -1, Dynein cargo inh -0.35, CHOP UPR activ -1, UPR XBP1 act -4, Lmaj promast 91* and CHOP inhibitor -13.
Screening C=CCn1c(SCc2ccc(C#N)cc2)nnc1-c1ccc(C)cc1 returned T cruzi inh 2, Dynein cargo inh -0.15, CHOP UPR activ -1, UPR XBP1 act 0, Lmaj promast 78* and CHOP inhibitor 9.
`CC(C)CCNC(=O)c1onc(CSc2nc3ccccc3[nH]2)c1C(=O)NCCC(C)C` gave T cruzi inh -2, CHOP UPR activ 0 and UPR XBP1 act -4.
